{"data": "Results of several laboratories", "note": "Each line is one published result; the experiments were not run side by side. pIC50: −log10 of the molar value."}
{"SMILES": "CC(C)Nc1cccnc1N1CCN(C(=O)c2cc3cc(NS(C)(=O)=O)ccc3[nH]2)CC1", "organism": "Human immunodeficiency virus 1", "assay": "viral replication, inhibitor", "test system": "human PBMC", "conditions": "clinical isolate", "quantity": "IC90", "value": "57.6 nM"}
{"SMILES": "COC(=O)c1cc(-c2cccc(NC(=O)Nc3c(C)cccc3C)c2)on1", "organism": "Mycolicibacterium fortuitum", "assay": "microbial growth, broth dilution", "test system": "ATCC6841", "conditions": "48 h", "quantity": "MIC", "value": "> 64 µg/mL"}
{"SMILES": "CC(C)CN(C[C@@H](O)[C@H](Cc1ccccc1)NC(=O)O[C@H]1CO[C@H]2OCC[C@H]21)S(=O)(=O)c1ccc(B(O)O)cc1", "organism": "Human immunodeficiency virus 1", "assay": "viral replication, inhibitor", "test system": "MT2", "quantity": "pIC50", "value": 7.31}
{"SMILES": "CC[C@H](C)C[C@H](C)CCCCCCCCC(=O)N[C@H]1C[C@@H](O)[C@@H](NCCN)NC(=O)[C@@H]2[C@@H](O)CCN2C(=O)[C@H]([C@H](O)CCN)NC(=O)[C@H]([C@H](O)[C@@H](O)c2ccc(O)cc2)NC(=O)[C@@H]2C[C@@H](O)CN2C(=O)[C@H]([C@@H](C)O)NC1=O", "organism": "Clavispora lusitaniae", "assay": "microbial growth, broth dilution", "test system": "MY1396", "quantity": "MIC", "value": "0.25 µg/mL"}
{"SMILES": "Cc1ccnc2c1NC(=O)c1cccnc1N2C1CC1", "organism": "Human immunodeficiency virus 1", "assay": "viral replication", "test system": "human PBMC", "conditions": "clinical isolate", "quantity": "IC90", "value": "242 nM"}
{"SMILES": "CC(C)CN(C[C@@H](O)[C@H](Cc1ccccc1)NC(=O)O[C@H]1CO[C@H]2OCC[C@H]21)S(=O)(=O)c1ccc(N)cc1", "organism": "Human immunodeficiency virus 1", "assay": "viral replication", "test system": "T-lymphoid", "quantity": "pIC50", "value": 8.80}
{"SMILES": "CC(C)CN(C[C@@H](O)[C@H](Cc1ccccc1)NC(=O)O[C@H]1CO[C@H]2OCC[C@H]21)S(=O)(=O)c1ccc(N)cc1", "organism": "Human immunodeficiency virus 1", "assay": "viral replication, inhibitor", "test system": "MT2", "quantity": "pIC50", "value": 8.80}
{"SMILES": "COC(=O)c1cc(-c2ccc(NC(=O)Nc3ccc(Cl)c(Cl)c3)cc2)on1", "organism": "Mycolicibacterium fortuitum", "assay": "microbial growth, broth dilution", "test system": "ATCC6841", "conditions": "48 h", "quantity": "MIC", "value": "> 64 µg/mL"}
